# Experimental data reported in ChEMBL document CHEMBL5325390, “1,2,4-Triazole-3-thione analogues with an arylakyl group at position 4 as metallo-β-lactamase inhibitors” (Bioorg Med Chem, 2022).
# Key:
# [1] = test system: Klebsiella pneumoniae; experiment: Antimicrobial synergistic activity against blaVIM-4-producing multidrug-resistant Klebsiella pneumoniae VA416/02 clinical isolate assessed as meropenem MIC at 32 ug/ml by CLSI based broth microdilution method (reference value: 16 ug/ml); type: functional; conditions: dose 32 µg/ml
# [2] = test system: metallo-β-lactamase VIM-2 (Pseudomonas aeruginosa); experiment: Inhibition of VIM-2 (unknown origin) expressed in Escherichia coli BL21(DE3) assessed as substrate hydrolysis at 200 uM by UV-Vis spectrophotometric analysis relative to control
# [3] = test system: metallo-β-lactamase VIM-2 (Pseudomonas aeruginosa); experiment: Inhibition of VIM-2 (unknown origin) expressed in Escherichia coli BL21(DE3) assessed as substrate hydrolysis at 100 uM by UV-Vis spectrophotometric analysis relative to control
# [4] = test system: Klebsiella pneumoniae; experiment: Antimicrobial synergistic activity against blaVIM-1-producing multidrug-resistant Klebsiella pneumoniae 7023 clinical isolate assessed as meropenem MIC at 32 ug/ml by CLSI based broth microdilution method (reference value: 16 ug/ml); type: functional; conditions: dose 32 µg/ml
# [5] = molecular target: Metallo-beta-lactamase type 2 (Bacteria, UniProt C7C422); experiment: Binding affinity to NDM1 (unknown origin) expressed in Escherichia coli BL21(DE3) assessed as inhibition constant by measuring rate of substrate hydrolysis by UV-Vis spectrophotometric analysis
# Metallo-beta-lactamase type 2, sequence (C7C422 whole entry): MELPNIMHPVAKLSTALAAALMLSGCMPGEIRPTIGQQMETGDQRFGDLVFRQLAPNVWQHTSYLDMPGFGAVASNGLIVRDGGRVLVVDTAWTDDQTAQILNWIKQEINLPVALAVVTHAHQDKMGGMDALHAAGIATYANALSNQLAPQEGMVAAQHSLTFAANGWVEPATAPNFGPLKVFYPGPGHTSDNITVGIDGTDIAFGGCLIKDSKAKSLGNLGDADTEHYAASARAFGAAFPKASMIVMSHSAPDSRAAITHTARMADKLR
# How it was run: (§1)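 Purified MBL (1–70 nM) with 150 µM imipenem or meropenem as reporter substrate, 50 mM HEPES pH 7.5, 30 °C. Hydrolysis followed by absorbance at 300 nm without and with inhibitor (0.5 µM–1 mM). Ki from the slope of v0/vi vs [I] under a competitive model, or from Dixon plots varying inhibitor and substrate. […] Triplicate, mean ± SD.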
# [6] = Binding affinity to VIM-4 (unknown origin) expressed in Escherichia coli BL21(DE3) assessed as inhibition constant by measuring rate of substrate hydrolysis by UV-Vis spectrophotometric analysis; how it was run: as §1
# [7] = Binding affinity to IMP1 (unknown origin) expressed in Escherichia coli BL21(DE3) assessed as inhibition constant by measuring rate of substrate hydrolysis by UV-Vis spectrophotometric analysis; how it was run: as §1
# [8] = molecular target: Beta-lactamase VIM-1 (Bacteria, UniProt Q8GDC1); experiment: Binding affinity to VIM-1 (unknown origin) expressed in Escherichia coli BL21(DE3) assessed as inhibition constant by measuring rate of substrate hydrolysis by UV-Vis spectrophotometric analysis; how it was run: as §1
# [9] = molecular target: Metallo-beta-lactamase type 2 (Bacteria) (UniProt C7C422); experiment: Inhibition of NDM1 (unknown origin) expressed in Escherichia coli BL21(DE3) assessed as substrate hydrolysis at 100 uM by UV-Vis spectrophotometric analysis relative to control
# Metallo-beta-lactamase type 2 (Bacteria), sequence (C7C422 whole entry): as above
# How it was run: (§2)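 Single-point screen at 100 or 200 µM inhibitor against purified MBL (1–70 nM) with 150 µM imipenem or meropenem reporter substrate, 50 mM HEPES pH 7.5, 30 °C. Initial hydrolysis rate read by absorbance at 300 nm and compared with the uninhibited reaction. Triplicate.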
# [10] = test system: Escherichia coli; experiment: Synergistic antimicrobial activity against blaNDM-1-producing multidrug-resistant Escherichia coli SI-004M clinical isolate assessed as meropenem MIC at 32 ug/ml by CLSI based microdilution method (reference value: 64 ug/ml); type: functional; conditions: dose 32 µg/ml
# [11] = test system: metallo-β-lactamase IMP-1 (Pseudomonas aeruginosa); experiment: Inhibition of IMP1 (unknown origin) expressed in Escherichia coli BL21(DE3) assessed as substrate hydrolysis at 200 uM by UV-Vis spectrophotometric analysis relative to control
# [12] = test system: metallo-β-lactamase IMP-1 (Pseudomonas aeruginosa); experiment: Inhibition of IMP1 (unknown origin) expressed in Escherichia coli BL21(DE3) assessed as substrate hydrolysis at 100 uM by UV-Vis spectrophotometric analysis relative to control
# [13] = molecular target: Metallo-beta-lactamase type 2 (Bacteria) (UniProt C7C422); experiment: Inhibition of NDM1 (unknown origin) expressed in Escherichia coli BL21(DE3) assessed as substrate hydrolysis at 200 uM by UV-Vis spectrophotometric analysis relative to control; how it was run: as §2
# [14] = Binding affinity to VIM-2 (unknown origin) expressed in Escherichia coli BL21(DE3) assessed as inhibition constant by measuring rate of substrate hydrolysis by UV-Vis spectrophotometric analysis; how it was run: as §1
# [15] = test system: metallo-β-lactamase VIM-4 (Pseudomonas aeruginosa); experiment: Inhibition of VIM-4 (unknown origin) expressed in Escherichia coli BL21(DE3) assessed as substrate hydrolysis at 100 uM by UV-Vis spectrophotometric analysis relative to control
# [16] = test system: metallo-β-lactamase VIM-4 (Pseudomonas aeruginosa); experiment: Inhibition of VIM-4 (unknown origin) expressed in Escherichia coli BL21(DE3) assessed as substrate hydrolysis at 200 uM by UV-Vis spectrophotometric analysis relative to control
SMILES,MIC [1],inhibition [2],inhibition [3],MIC [4],Ki [6],Ki ([7]; read-out: Ki),Ki [8],inhibition [9],inhibition [12],inhibition [13],Ki [14],further results
Oc1ccc(CCn2c(-c3ccccc3)n[nH]c2=S)c(O)c1,2 µg/mL,< 50%,< 30%,4 µg/mL,4.1 µM,27 µM,5.1 µM,,,,,Ki ([5]; read-out: Ki(app)): 42 µM
O=C1OC(Cn2c(-c3ccccc3)n[nH]c2=S)c2ccccc21 (stereo not given),2 µg/mL,< 50%,< 30%,2 µg/mL,7.8 µM,,0.75 µM,51%,< 30%,,,MIC [10]: 64 µg/mL; inhibition [11]: < 50%
FC(F)(F)c1ccc(CCn2c(-c3ccccc3)n[nH]c2=S)cc1,,< 50%,< 30%,,,,,< 30%,< 30%,< 50%,,inhibition [11]: < 50%
O=C1OC(Cn2c(-c3cccc(-c4ccccc4)c3)n[nH]c2=S)c2ccccc21 (stereo not given),,< 50%,< 30%,,,,,< 30%,< 30%,< 50%,,inhibition [11]: < 50%
O=C1OC(Cn2c(-c3ccc4ccccc4c3)n[nH]c2=S)c2ccccc21 (stereo not given),,< 50%,< 30%,,8.2 µM,9.8 µM,6.3 µM,,,,,Ki ([5]; read-out: Ki(app)): 28 µM
Cn1cccc1-c1n[nH]c(=S)n1CC1OC(=O)c2ccccc21 (stereo not given),2 µg/mL,,38%,2 µg/mL,2.5 µM,,2.2 µM,31%,30%,,,MIC [10]: 32 µg/mL
O=C(O)c1ccccc1/C=N/n1c(-c2cccc(-c3ccccc3)c2)n[nH]c1=S,,,,,0.04 µM,17.7 µM,,,,,0.2 µM,Ki ([5]; read-out: Ki): 4.2 µM
Cc1ccccc1-c1n[nH]c(=S)n1CCc1ccccc1,4 µg/mL,,,4 µg/mL,2.4 µM,,3.3 µM,< 30%,,< 50%,9.4 µM,Ki ([7]; read-out: Ki(app)): 14 µM
COc1ccc(O)c(-c2n[nH]c(=S)n2CCc2ccccc2)c1,2 µg/mL,,,4 µg/mL,1.5 µM,20.2 µM,1.9 µM,,,,3.9 µM,MIC [10]: 64 µg/mL; Ki ([5]; read-out: Ki): 6.8 µM
Oc1ccc(/C=N/n2c(-c3ccccc3-c3ccccc3)n[nH]c2=S)c(O)c1,,,,,9 µM,12 µM,,,,,4.5 µM,Ki ([5]; read-out: Ki): 6.4 µM
O=C(NCc1ccccc1)c1ccccc1CCn1c(-c2ccccc2)n[nH]c1=S,,< 50%,< 30%,,,,,45%,45%,,,inhibition [15]: < 30%; inhibition [16]: < 50%
Oc1ccc(CCn2c(-c3ccccc3)n[nH]c2=S)cc1,4 µg/mL,,,4 µg/mL,2.3 µM,42 µM,2.1 µM,,,,6.1 µM,MIC [10]: 64 µg/mL; Ki ([5]; read-out: Ki): 12 µM
S=c1[nH]nc(-c2ccc3ccccc3c2)n1[C@@H]1C[C@H]1c1ccccc1,,< 50%,< 30%,,,,,< 30%,< 30%,< 50%,,inhibition [15]: 35%; inhibition [11]: < 50%
Cc1ccccc1-c1n[nH]c(=S)n1CCc1ccc(O)cc1,,,,,1.6 µM,,,< 30%,56%,< 50%,,
Sc1nnc(-c2ccccc2)n1-c1ccccc1,,,,,,,3.2 µM,< 30%,,,16 µM,
O=C(O)c1ccccc1CCn1c(-c2cccc(-c3ccccc3)c2)n[nH]c1=S,,,,,2.1 µM,,,< 30%,< 30%,,0.08 µM,
